Assay results reported in ChEMBL document CHEMBL3877241 (J Med Chem, 2016).
Calls of active or inactive are those of the source. The rule behind the calls is not given here.

What was measured:
[1] = biological target: T1, Protein deacetylase HDAC6 (Homo sapiens) (UniProt Q9UBN7); assay: Inhibition of full length human recombinant N-terminal GST-tagged HDAC6 (1 to 1215 residues) expressed in sf9 cells at 10 uM preincubated with enzyme followed by fluorogenic Arg-His-Lys-Lys(Ac)-AMC substrate addition measured after 2 hrs by fluorescence assay relative to control
T1 sequence (whole entry): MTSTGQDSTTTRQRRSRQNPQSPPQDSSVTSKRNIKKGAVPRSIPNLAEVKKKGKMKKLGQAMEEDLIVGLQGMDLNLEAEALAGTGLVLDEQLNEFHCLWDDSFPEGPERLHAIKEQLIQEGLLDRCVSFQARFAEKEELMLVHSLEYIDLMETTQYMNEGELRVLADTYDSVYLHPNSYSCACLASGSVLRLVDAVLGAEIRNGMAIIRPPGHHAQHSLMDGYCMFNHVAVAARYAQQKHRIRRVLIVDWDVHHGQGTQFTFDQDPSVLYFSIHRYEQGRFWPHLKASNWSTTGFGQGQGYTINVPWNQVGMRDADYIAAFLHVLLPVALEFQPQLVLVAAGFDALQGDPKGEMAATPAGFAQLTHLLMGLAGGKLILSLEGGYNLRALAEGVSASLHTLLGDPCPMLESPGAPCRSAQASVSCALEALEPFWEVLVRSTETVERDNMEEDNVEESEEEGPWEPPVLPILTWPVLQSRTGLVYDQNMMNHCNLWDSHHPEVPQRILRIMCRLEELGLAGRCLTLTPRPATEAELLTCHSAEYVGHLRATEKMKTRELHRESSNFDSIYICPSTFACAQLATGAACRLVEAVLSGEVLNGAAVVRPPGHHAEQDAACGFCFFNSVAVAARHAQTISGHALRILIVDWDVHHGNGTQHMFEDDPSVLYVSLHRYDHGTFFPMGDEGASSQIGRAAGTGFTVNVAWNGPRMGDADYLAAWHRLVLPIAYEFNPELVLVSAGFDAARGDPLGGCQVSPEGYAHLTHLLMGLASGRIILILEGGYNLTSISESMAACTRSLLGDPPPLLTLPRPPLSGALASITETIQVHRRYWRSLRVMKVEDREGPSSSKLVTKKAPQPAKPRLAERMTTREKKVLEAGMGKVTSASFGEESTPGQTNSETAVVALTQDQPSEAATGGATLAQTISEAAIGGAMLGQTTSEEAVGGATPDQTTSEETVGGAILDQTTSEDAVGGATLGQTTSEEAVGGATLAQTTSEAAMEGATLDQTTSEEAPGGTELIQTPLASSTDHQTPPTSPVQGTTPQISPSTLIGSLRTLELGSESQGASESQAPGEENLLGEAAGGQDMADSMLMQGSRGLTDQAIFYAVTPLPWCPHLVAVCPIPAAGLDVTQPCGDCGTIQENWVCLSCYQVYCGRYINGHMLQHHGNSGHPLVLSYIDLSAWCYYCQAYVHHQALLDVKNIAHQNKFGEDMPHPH

[2] = Antiproliferative activity against mouse TAMH cells after 24 hrs by CellTiter-Glo assay; format: ADME, cell-based
[3] = Apparent intrinsic clearance in rat liver microsomes at 3 uM preincubated for 5 mins followed by NADPH addition measured after 45 mins by LC-MS/MS analysis; format: ADME; conditions: read-out: CLH(app)
Summary of the method: (§1)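 Male and female rat liver microsomes (0.3 mg protein/mL final) with compound at 3 μM final in 0.1 M phosphate buffer pH 7.4. Preincubated 5 min at 37 °C, then started with NADPH (1 mM final). Sampled at 0, 5, 10, 15, 30 and 45 min and quenched with cold acetonitrile containing internal standard. Read by LC-MS/MS; run in triplicate; midazolam (3 μM) as positive control.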

[4] = Antiproliferative activity against human HL60 cells; format: functional, cell-based; conditions: HL-60
[5] = Half life in rat liver microsomes at 3 uM preincubated for 5 mins followed by NADPH addition by LC-MS/MS analysis; format: ADME; summary of the method: as §1
cells = format: functional, cell-based; conditions: Homo sapiens, HEL 92.1.7, 36 h
[6] = biological target: T2, Protein deacetylase HDAC6 (Homo sapiens, UniProt Q9UBN7); assay: Inhibition of full length human recombinant N-terminal GST-tagged HDAC6 (1 to 1215 residues) expressed in sf9 cells preincubated with enzyme followed by fluorogenic Arg-His-Lys-Lys(Ac)-AMC substrate addition measured after 2 hrs by fluorescence assay
T2 sequence (Q9UBN7 whole entry): T1 sequence (whole entry)

[7] = Antiproliferative activity against human HCT116 cells after 72 hrs by MTT assay; format: functional, cell-based; conditions: HCT-116, 72 h
Summary of the method: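 MTT viability after 72 h exposure. Cells seeded at 2500/well and left 24 h before compound addition; DMSO at 0.5% v/v final. MTT added in FBS-free medium for 3 h at 37 °C, formazan dissolved in DMSO, absorbance read at 570 nm. IC50 from a sigmoidal fit of % viability vs log concentration; triplicates on separate occasions using two different stock solutions.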

[8] = Therapeutic index, ratio of IC50 for mouse TAMH cells to IC50 for human cancer cells; conditions: cancer cell lines
Histone deacetylase 1 = Histone deacetylase 1 (Homo sapiens, UniProt Q13547); assay: Inhibition of full length human recombinant C-terminal FLAG/His-tagged HDAC1 (1 to 482 residues) expressed in sf21 cells preincubated with enzyme followed by fluorogenic Arg-His-Lys-Lys(Ac)-AMC substrate addition measured after 2 hrs by fluorescence assay
[9] = Antiproliferative activity against human MCF7 cells after 72 hrs by MTT assay; format: functional, cell-based; conditions: MCF7, 72 h
[10] = Antiproliferative activity against human Jurkat cells; format: functional, cell-based
[11] = Antiproliferative activity against human MDA-MB-231 cells after 72 hrs by MTT assay; format: functional, cell-based; conditions: MDA-MB-231, 72 h
[12] = biological target: T3, Tyrosine-protein kinase JAK2 (Homo sapiens, UniProt O60674); assay: Inhibition of JAK2 (unknown origin) preincubated for 20 mins followed by [33P]ATP addition measured after 120 mins by Hotspot assay
[13] = Antiproliferative activity against human PC3 cells after 72 hrs by MTT assay; format: functional, cell-based; conditions: PC-3, 72 h
MOLM-14 [14] = assay: Induction of apoptosis in human MOLM14 cells assessed as late apoptotic cells at 1 uM after 48 hrs by Annexin-V FITC/propidium iodide staining based flow cytometry (reference value: 2.1 to 2.2%); format: functional
Summary of the method: (§2)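 MOLM-14 cells treated 48 h at the stated concentrations; doxorubicin as positive control. Stained with Annexin V-FITC and propidium iodide and analysed by flow cytometry (at least 10,000 events). Gated quadrants: Annexin V−/PI− viable, Annexin V+/PI− early apoptotic, Annexin V+/PI+ late apoptotic.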

MOLM-14 [15] = assay: Induction of apoptosis in human MOLM14 cells assessed as early apoptotic cells at 1 uM after 48 hrs by Annexin-V FITC/propidium iodide staining based flow cytometry (reference value: 3.6 to 3.7%); format: functional; summary of the method: as §2
MOLM-14 [16] = assay: Induction of apoptosis in human MOLM14 cells assessed as necrotic cells at 1 uM after 48 hrs by Annexin-V FITC/propidium iodide staining based flow cytometry (reference value: 0.1%); format: functional; summary of the method: as §2
MOLM-14 [17] = assay: Induction of apoptosis in human MOLM14 cells assessed as live cells at 1 uM after 48 hrs by Annexin-V FITC/propidium iodide staining based flow cytometry (reference value: 94 to 94.1%); format: functional; summary of the method: as §2
[18] = Antiproliferative activity against human KG1 cells after 48 hrs by CellTiter-Glo assay; format: functional, cell-based; conditions: KG-1, 48 h
[19] = Antiproliferative activity against human Jurkat cells after 48 hrs by CellTiter-Glo assay; format: functional, cell-based
[20] = Antiproliferative activity against human MCF7 cells after 48 hrs by CellTiter-Glo assay; format: functional, cell-based; conditions: MCF7, 48 h
[21] = test system: Tyrosine-protein kinase JAK2 (Homo sapiens), O60674 [V617F]; assay: Induction of JAK2 V617F mutant phosphorylation at Y1007/8 residues in HEL 92.1.7 cells after 1 hr by immunoblot method; format: cell-based
Summary of the method: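 HEL92.1.7 cells seeded at 5x10^5/mL and treated 1 h at 0, 0.1, 0.5 and 1 μM. Lysed in RIPA with phosphatase/protease inhibitors, run on 10% SDS-PAGE and blotted to PVDF. Probed for acetyl-tubulin, acetyl-H3 (Lys9/Lys14), p-JAK2 (Y1007/1008) and p-STAT5 (Tyr694); membranes re-probed for tubulin, H3, JAK2 and STAT5. Quantified by densitometry.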

[22] = Antiproliferative activity against human PC3 cells after 48 hrs by CellTiter-Glo assay; format: functional, cell-based; conditions: PC-3, 48 h
[23] = Antiproliferative activity against human HCT116 cells after 48 hrs by CellTiter-Glo assay; format: functional, cell-based; conditions: HCT-116, 48 h
[24] = biological target: T3, Tyrosine-protein kinase JAK2; assay: Inhibition of JAK2 in IL-6-stimulated human MOLM14 cells assessed as suppression of STAT3 phosphorylation at TY705 residue at 0.1 uM pretreated for 3 hrs followed by IL-6 stimulation by immunoblot method; format: cell-based; conditions: MOLM-14
Summary of the method: (§3)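 KMS-12-BM or MOLM-14 cells pretreated with compound for 3 h, then stimulated with IL-6 (10 ng/mL) for 15 min. Lysates immunoblotted for p-STAT3 (Y705) and re-probed for total STAT3. Reference JAK2 inhibitor used at 2 μM in KMS-12-BM and 0.1 μM in MOLM-14.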

[25] = Antiproliferative activity against human KMS-12-BM cells after 48 hrs by CellTiter-Glo assay; format: functional, cell-based
[26] = Antiproliferative activity against human KHYG cells after 48 hrs by CellTiter-Glo assay; format: functional, cell-based
[27] = Antiproliferative activity against human OPM2 cells after 48 hrs by CellTiter-Glo assay; format: functional, cell-based; conditions: OPM-2, 48 h
Summary of the method: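 OPM2 grown in RPMI 1640 with 10% FBS and penicillin/streptomycin at 37 °C, 5% CO2. Treated at 25,000 cells/well in triplicate for 48 h. Viability read by CellTiter-Glo luminescence. IC50 taken from a sigmoidal fit of % viability vs log concentration.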

[28] = Antiproliferative activity against human NKYS cells after 48 hrs by CellTiter-Glo assay; format: functional, cell-based
[29] = Antiproliferative activity against human MOLM14 cells harboring FLT3-ITD mutant after 48 hrs by CellTiter-Glo assay; format: functional, cell-based; conditions: MOLM-14, 48 h
[30] = Antiproliferative activity against HEL 92.1.7 cells harboring JAK2 V617F mutant after 48 hrs by CellTiter-Glo assay; format: functional, cell-based; conditions: Homo sapiens, HEL 92.1.7, 48 h
[31] = biological target: T3, Tyrosine-protein kinase JAK2; assay: Inhibition of JAK2 in IL-6-stimulated human KMS-12-BM cells assessed as suppression of STAT3 phosphorylation at TY705 residue at 2 uM pretreated for 3 hrs followed by IL-6 stimulation by immunoblot method; summary of the method: as §3

T3 sequence (O60674 whole entry): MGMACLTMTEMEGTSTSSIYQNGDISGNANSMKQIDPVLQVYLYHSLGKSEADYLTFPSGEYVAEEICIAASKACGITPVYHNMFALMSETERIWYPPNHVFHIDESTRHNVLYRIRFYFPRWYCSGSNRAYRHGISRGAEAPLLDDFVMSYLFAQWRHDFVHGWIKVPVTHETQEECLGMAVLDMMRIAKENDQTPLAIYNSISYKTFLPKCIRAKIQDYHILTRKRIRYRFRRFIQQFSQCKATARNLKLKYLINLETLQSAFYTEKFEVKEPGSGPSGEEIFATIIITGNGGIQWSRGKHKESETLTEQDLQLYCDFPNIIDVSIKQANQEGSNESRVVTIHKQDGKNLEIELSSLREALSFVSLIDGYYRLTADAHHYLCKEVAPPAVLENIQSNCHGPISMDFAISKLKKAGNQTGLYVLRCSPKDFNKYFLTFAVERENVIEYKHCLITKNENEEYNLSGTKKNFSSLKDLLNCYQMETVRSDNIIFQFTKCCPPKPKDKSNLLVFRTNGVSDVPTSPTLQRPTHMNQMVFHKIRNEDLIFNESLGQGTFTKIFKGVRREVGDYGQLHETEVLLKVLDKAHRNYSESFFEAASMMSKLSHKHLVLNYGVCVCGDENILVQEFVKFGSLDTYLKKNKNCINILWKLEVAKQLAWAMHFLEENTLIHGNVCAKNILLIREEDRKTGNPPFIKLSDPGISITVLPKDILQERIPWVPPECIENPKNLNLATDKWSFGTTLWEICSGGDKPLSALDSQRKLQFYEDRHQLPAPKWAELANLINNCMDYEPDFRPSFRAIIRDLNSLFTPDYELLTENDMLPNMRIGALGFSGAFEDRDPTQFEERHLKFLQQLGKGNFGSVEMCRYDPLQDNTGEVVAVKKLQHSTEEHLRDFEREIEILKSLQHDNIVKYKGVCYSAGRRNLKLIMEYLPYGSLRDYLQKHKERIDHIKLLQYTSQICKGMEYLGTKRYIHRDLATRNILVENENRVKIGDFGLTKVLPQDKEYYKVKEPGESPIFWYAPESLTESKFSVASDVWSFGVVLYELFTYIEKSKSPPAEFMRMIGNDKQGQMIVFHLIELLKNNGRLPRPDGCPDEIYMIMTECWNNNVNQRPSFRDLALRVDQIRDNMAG
Chain of Tyrosine-protein kinase JAK2 (Homo sapiens), O60674 [V617F] (O60674 whole entry V617F): as the sequence (O60674 whole entry) above, with V617F counted along it
Chain of Histone deacetylase 1 (Q13547 whole entry, the tested form may be a part): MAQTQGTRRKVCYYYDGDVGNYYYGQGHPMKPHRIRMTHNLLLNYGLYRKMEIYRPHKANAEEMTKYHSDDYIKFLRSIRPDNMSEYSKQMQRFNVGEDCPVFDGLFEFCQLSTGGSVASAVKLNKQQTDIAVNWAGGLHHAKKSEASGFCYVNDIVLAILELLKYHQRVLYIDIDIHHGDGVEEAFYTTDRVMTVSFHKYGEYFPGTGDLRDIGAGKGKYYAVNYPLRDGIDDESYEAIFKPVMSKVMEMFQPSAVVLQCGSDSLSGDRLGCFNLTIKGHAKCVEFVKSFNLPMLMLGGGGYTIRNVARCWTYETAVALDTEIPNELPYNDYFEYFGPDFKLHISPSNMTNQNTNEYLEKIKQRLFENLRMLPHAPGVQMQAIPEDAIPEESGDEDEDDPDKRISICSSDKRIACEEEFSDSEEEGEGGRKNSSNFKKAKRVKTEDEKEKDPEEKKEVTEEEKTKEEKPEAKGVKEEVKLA

O=C(O)CCCCCC(=O)Nc1ccc(NCCOc2ccc3cc2COC/C=C/COCc2cccc(c2)-c2ccnc(n2)N3)cc1
inhibition [1]: 20 to 24%

O=C(CCCCCCCOc1ccc2cc1COC/C=C/COCc1cccc(c1)-c1ccnc(n1)N2)NO
IC50 [2]: 5.26 µM | CLint scaled at 3 µM [3]: 200 to 225 mL/min/kg | IC50 [4]: > 4000 nM | half-life at 3 µM [5]: 21 to 23.4 min | IC50 (cells): > 2000 nM | IC50 [6]: 15.8 nM | IC50 [7]: 6.23 µM | selectivity ratio [8]: 1.8 | IC50 (Histone deacetylase 1): 2340 nM | IC50 [9]: 9.48 µM | IC50 [10]: 2480 nM | IC50 [11]: 6.44 µM | IC50 [12]: 5 nM | IC50 [13]: 10.1 µM

COc1cccc2c1C(=O)c1c(O)c3c(c(O)c1C2=O)C[C@@](O)(C(=O)CO)C[C@@H]3O[C@H]1C[C@H](N)[C@H](O)[C@H](C)O1 [DOXORUBICIN]
Activity (MOLM-14 [14]): 59.9% | Activity (MOLM-14 [15]): 38.8% | Activity (MOLM-14 [16]): 0.4% | Activity (MOLM-14 [17]): 0.8%

C1=N/C2=N/c3ccc(OCCN4CCCC4)c(c3)COC/C=C/COCc3cccc(c3)C(=C1)N2 [PACRITINIB]
IC50 [18]: 1480 nM | IC50 [19]: 839 nM | IC50 [2]: 3.68 µM | IC50 [4]: 1780 nM | IC50 (cells): 1170 nM | IC50 [20]: 850 nM | IC50 [7]: 0.88 µM | Activity [21]: Active | IC50 [22]: 770 nM | IC50 [9]: 0.29 µM | IC50 [23]: 1690 nM | IC50 [10]: 1090 nM | inhibition [24]: Active | IC50 [25]: 750 nM | IC50 [26]: 1240 nM | IC50 [27]: 1210 nM | IC50 [28]: 1600 nM | IC50 [11]: 2.43 µM | IC50 [13]: 2.41 µM | IC50 [29]: 79 nM | IC50 [30]: 1730 nM | inhibition [31]: Active
